# Reference: ChEMBL document CHEMBL1137753, “Insecticidal heterolignans--tubuline polymerization inhibitors with activity against chewing pests” (Bioorg Med Chem, 2009)
# Active and inactive are the calls of the source. Unless noted, the rule behind the calls is not given here.
# What was measured:
# Phaedon cochleariae [1] = assay: Insecticidal activity against Phaedon cochleariae larvae in disk of Chinese cabbage leaf at 100 g/ha treated as spray; assay type: functional, organism-based
# In short: (§1)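 This was sprayed on Chinese cabbage leaf disks. Once dry, disks were infested with mustard beetle larvae and mortality was scored after a set time. "+" denotes ≥80% larvae killed; n.a. denotes none killed.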
# Spodoptera frugiperda [2] = assay: Insecticidal activity against Spodoptera frugiperda larvae in disk of maize leaf treated as spray; assay type: functional, organism-based
# Bos taurus = organism: Bos taurus; assay: Inhibition of bovine tubulin polymerization
# In short: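 Tubulin (>99% pure, 300 µg/sample) was suspended at 4 °C in G-PEM buffer (80 mM PIPES, 2 mM MgCl2, 0.5 mM EGTA, 1.0 mM GTP, pH 6.9) plus 5% glycerol, with or without compound. Colchicine and taxol served as standards. Polymerization at 37 °C was followed as absorbance at 340 nm every 1 min for up to 60 min.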
# Spodoptera frugiperda [3] = assay: Insecticidal activity against Spodoptera frugiperda larvae in disk of maize leaf at 500 g/ha treated as spray; assay type: functional, organism-based
# In short: (§2)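 The same acetone/DMF/emulsifier formulation, diluted in emulsifier-containing water, was sprayed onto maize leaf disks. Dried disks were infested with fall armyworm larvae and mortality was assessed after a set time. "+" denotes ≥80% larvae killed; n.a. denotes no larvae killed.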
# Phaedon cochleariae [4] = assay: Insecticidal activity against Phaedon cochleariae larvae in disk of Chinese cabbage leaf treated as spray; assay type: functional, organism-based
# Spodoptera frugiperda [5] = assay: Insecticidal activity against Spodoptera frugiperda larvae in disk of maize leaf at 100 g/ha treated as spray; assay type: functional, organism-based; in short: as §2
# CHO [6] = assay: Cytotoxicity against CHO cells assessed as chromatin condensation after 24 hrs by fluorescence microscopy; assay type: cell-based, Cricetulus griseus; settings: chinese hamster
# CHO [7] = assay: Cytotoxicity against CHO cells assessed as chromatin condensation after 48 hrs by fluorescence microscopy; assay type: cell-based, Cricetulus griseus; settings: chinese hamster
# In short: (§3)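 Sf9 or CHO cells were seeded in chamber slides the day before treatment and exposed to compound for 48 h. They were then PBS-washed, fixed in ice-cold methanol for 10 min on ice, and rinsed with acetone. After rehydration in PBS, cells were stained with 2 µM DAPI for 30 min. Nuclei were examined by fluorescence microscopy (×40) for chromatin condensation or fragmentation.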
# Spodoptera frugiperda [8] = assay: Insecticidal activity against Spodoptera frugiperda larvae in disk of maize leaf at 4 g/ha treated as spray; assay type: functional, organism-based; in short: as §2
# Sf9 [9] = assay: Cytotoxicity against Spodoptera frugiperda Sf9 cells assessed as chromatin condensation at 0.14 ppm after 48 hrs by fluorescence microscopy; assay type: functional, cell-based
# In short: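 Sf9 cells seeded in 8-well slide chambers the day before, then exposed to compound for 48 h. After two PBS washes, cells were fixed in ice-cold methanol for 10 min on ice, given two short acetone washes, rehydrated in PBS and stained with Dapi (2 µM) for 30 min. Chromatin condensation/fragmentation scored by fluorescence microscopy with a x40 objective.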
# Phaedon cochleariae [10] = assay: Insecticidal activity against Phaedon cochleariae larvae in disk of Chinese cabbage leaf at 500 g/ha treated as spray; assay type: functional, organism-based; in short: as §1
# Phaedon cochleariae [11] = assay: Insecticidal activity against Phaedon cochleariae larvae in disk of Chinese cabbage leaf at 20 g/ha treated as spray; assay type: functional, organism-based; in short: as §1
# Sf9 [12] = assay: Cytotoxicity against Spodoptera frugiperda Sf9 cells assessed as chromatin condensation at 3 ppm after 48 hrs by fluorescence microscopy; assay type: functional, cell-based; in short: as §3
structure (smiles),measurement,setting,value
COc1cc(C2C3=C(COC3=O)Nc3cc4c(cc32)OCO4)cc(Br)c1OC (stereo not given),Activity,Phaedon cochleariae [1],Active
same,Activity,Spodoptera frugiperda [2],inactive
CC(=O)O[C@H]1C(=O)[C@@]2(C)[C@H]([C@H](OC(=O)c3ccccc3)[C@]3(O)C[C@H](OC(=O)[C@H](O)[C@@H](NC(=O)c4ccccc4)c4ccccc4)C(C)=C1C3(C)C)[C@]1(OC(C)=O)CO[C@@H]1C[C@@H]2O,inhibition,Bos taurus,inactive
O=C1OCC2=C1C(c1cc(Br)c3c(c1)OCO3)c1cc3c(cc1N2)OCO3 (stereo not given),Activity,Spodoptera frugiperda [3],Active
same,Activity,Phaedon cochleariae [1],Active
O=C1OCC2=C1C(c1cc(F)c(F)c(F)c1)c1cc3c(cc1N2)OCO3 (stereo not given),Activity,Phaedon cochleariae [4],inactive
same,Activity,Spodoptera frugiperda [3],Active
CC1CC2=C(C(=O)O1)C(c1cccc(Cl)c1)c1cc3c(cc1N2)OCO3 (stereo not given),Activity,Spodoptera frugiperda [5],Active
same,Activity,Phaedon cochleariae [1],Active
COc1cc(C2C3=C(COC3=O)Nc3cc4c(cc32)OCO4)cc(SC)c1OC (stereo not given),Activity,Phaedon cochleariae [1],Active
same,Activity,Spodoptera frugiperda [2],inactive
CCOc1cc2c(cc1C)C(c1cc(OC)cc(OC)c1)C1=C(COC1=O)N2 (stereo not given),Activity,Phaedon cochleariae [1],Active
same,Activity,Spodoptera frugiperda [2],inactive
O=C1OCC2=C1C(c1cccc(OC(F)(F)C(F)F)c1)c1cc3c(cc1N2)OCO3 (stereo not given),Activity,Spodoptera frugiperda [5],Active
same,Activity,Phaedon cochleariae [1],Active
O=C1OCC2=C1C(c1cc(Cl)cc(Cl)c1)c1cc3c(cc1N2)OCO3 (stereo not given),Activity,Phaedon cochleariae [1],Active
CCOc1ccc2c(c1)NC1=C(C(=O)OC1)C2c1cc(OC)cc(OC)c1 (stereo not given),Activity,CHO [6],Toxic
same,Activity,CHO [7],Toxic
same,Activity,Spodoptera frugiperda [8],Active
same,Activity,Sf9 [9],Active
same,Activity,Phaedon cochleariae [10],Active
COc1cc(OC)cc(C2C3=C(COC3=O)Nc3c2ccc(OC)c3OC)c1 (stereo not given),Activity,CHO [6],Toxic
same,Activity,Phaedon cochleariae [11],Active
same,Activity,CHO [7],Toxic
same,Activity,Spodoptera frugiperda [8],Active
same,Activity,Sf9 [9],Active
same,inhibition,Bos taurus,Active
COc1cc(OC)cc(C2C3=C(Nc4cc5c(cc42)OCO5)C(C)OC3=O)c1 (stereo not given),Activity,Spodoptera frugiperda [3],Active
same,Activity,Phaedon cochleariae [1],Active
COc1ccc2c(c1OC)OC1=C(C(=O)OC1)C2c1cc(Cl)cc(Cl)c1 (stereo not given),Activity,Phaedon cochleariae [4],inactive
same,Activity,Spodoptera frugiperda [3],Active
COc1cc(OC)cc(C2C3=C(CC(C)OC3=O)Nc3cc4c(cc32)OCO4)c1 (stereo not given),Activity,Spodoptera frugiperda [3],Active
same,Activity,Phaedon cochleariae [10],Active
COc1cc(C2C3=C(COC3=O)Nc3cc4c(cc32)OCO4)ccc1Cl (stereo not given),Activity,Spodoptera frugiperda [3],Active
same,Activity,Phaedon cochleariae [10],Active
COc1cc(C2C3=C(COC3=O)Nc3cc4c(cc32)OC(F)(F)O4)cc(OC)c1OC (stereo not given),Activity,Phaedon cochleariae [1],Active
same,Activity,Spodoptera frugiperda [2],inactive
COc1cc(OC)cc(C2C3=C(COC3=O)Nc3cc(OC)cc(OC)c32)c1 (stereo not given),Activity,Spodoptera frugiperda [3],Active
same,Activity,Phaedon cochleariae [1],Active
COc1cc(OC)cc(C2C3=C(COC3=O)Nc3c2ccc(C)c3C)c1 (stereo not given),Activity,Spodoptera frugiperda [5],Active
same,Activity,Phaedon cochleariae [1],Active
O=C1OCC2=C1C(c1cncc(-c3ccc(F)cc3)c1)c1cc3c(cc1N2)OCO3 (stereo not given),Activity,Spodoptera frugiperda [3],Active
same,Activity,Phaedon cochleariae [1],Active
Cc1cc(C)cc(C2C3=C(COC3=O)Nc3cc4c(cc32)OCO4)c1 (stereo not given),Activity,Phaedon cochleariae [1],Active
N#Cc1cccc(C2C3=C(COC3=O)Nc3cc4c(cc32)OCO4)c1 (stereo not given),Activity,Phaedon cochleariae [4],inactive
same,Activity,Spodoptera frugiperda [3],Active
CN1OC(C)(C)C2=C(C1=O)C(c1cccc(Cl)c1)c1cc3c(cc1N2)OCO3 (stereo not given),Activity,Phaedon cochleariae [4],inactive
same,Activity,Spodoptera frugiperda [3],Active
O=C1OCC2=C1C(c1cccc(F)c1)c1cc3c(cc1N2)OCO3 (stereo not given),Activity,Phaedon cochleariae [1],Active
COc1cc(C2C3=C(COC3=O)Nc3cc4c(cc32)OCO4)cc(O)c1OC (stereo not given),Activity,Phaedon cochleariae [1],Active
same,Activity,Spodoptera frugiperda [2],inactive
O=C1OCC2=C1C(c1cccc(C(F)(F)F)c1)c1cc3c(cc1N2)OCO3 (stereo not given),Activity,Spodoptera frugiperda [5],Active
same,Activity,Phaedon cochleariae [1],Active
O=C1OCC2=C1C(c1cccc(OC(F)(F)F)c1)c1cc3c(cc1N2)OCO3 (stereo not given),Activity,Phaedon cochleariae [1],Active
CCOc1cccc(C2C3=C(COC3=O)Nc3cc4c(cc32)OCO4)c1 (stereo not given),Activity,Spodoptera frugiperda [5],Active
same,Activity,Phaedon cochleariae [1],Active
COc1ccc(C2C3=C(COC3=O)Nc3cc4c(cc32)OCO4)cn1 (stereo not given),Activity,Spodoptera frugiperda [3],Active
same,Activity,Phaedon cochleariae [10],Active
O=C1CCC2=C1C(c1cccc(Cl)c1)c1cc3c(cc1N2)OCO3 (stereo not given),Activity,CHO [6],Toxic
same,Activity,Sf9 [12],Active
same,Activity,CHO [7],Toxic
same,Activity,Phaedon cochleariae [4],inactive
same,Activity,Spodoptera frugiperda [2],inactive
COc1ccc2c(c1)C(c1cc(OC)c(OC)c(OC)c1)C1=C(COC1=O)N2 (stereo not given),Activity,Phaedon cochleariae [11],Active
same,Activity,Spodoptera frugiperda [2],inactive
COc1ccc(C2C3=C(COC3=O)Nc3cc4c(cc32)OCO4)cc1OC (stereo not given),Activity,CHO [6],Toxic
same,Activity,Sf9 [12],Active
same,Activity,CHO [7],Toxic
same,Activity,Phaedon cochleariae [4],inactive
same,Activity,Spodoptera frugiperda [2],inactive
COc1c(Cl)cc(C2C3=C(COC3=O)Nc3cc4c(cc32)OCO4)cc1Cl (stereo not given),Activity,Spodoptera frugiperda [5],Active
same,Activity,Phaedon cochleariae [1],Active
COc1cc2c(c(OC)c1OC)-c1ccc(OC)c(=O)cc1[C@@H](NC(C)=O)CC2 [COLCHICINE],Activity,CHO [6],Toxic
same,Activity,CHO [7],Toxic
same,Activity,Sf9 [9],Active
same,inhibition,Bos taurus,Active
CC(C)Oc1cccc(C2C3=C(COC3=O)Nc3cc4c(cc32)OCO4)c1 (stereo not given),Activity,Phaedon cochleariae [4],inactive
same,Activity,Spodoptera frugiperda [3],Active
COc1cc(OC)cc(C2C3=C(COC3=O)Nc3c(OC)cc(C)cc32)c1 (stereo not given),Activity,Phaedon cochleariae [11],Active
same,Activity,Spodoptera frugiperda [3],Active
COc1cc(OC)cc(C2C3=C(COC3=O)Nc3cc(OC(C)C)ccc32)c1 (stereo not given),Activity,CHO [6],Toxic
same,Activity,Sf9 [12],Active
same,Activity,CHO [7],Toxic
same,Activity,Phaedon cochleariae [4],inactive
same,Activity,Spodoptera frugiperda [3],Active
O=C1OCC2=C1C(c1cccc(Br)c1)c1cc3c(cc1N2)OCO3 (stereo not given),Activity,Phaedon cochleariae [1],Active
O=C1OCC2=C1C(c1cc(Br)cs1)c1cc3c(cc1N2)OCO3 (stereo not given),Activity,Phaedon cochleariae [4],inactive
same,Activity,Spodoptera frugiperda [3],Active
COc1ccc2c(c1)OC1=C(C(=O)OC1)C2c1cc(Cl)cc(Cl)c1 (stereo not given),Activity,Phaedon cochleariae [4],inactive
same,Activity,Spodoptera frugiperda [3],Active
COc1cc(OC)cc([C@H]2C3=C(COC3=O)Nc3cc(OC)ccc32)c1,Activity,Sf9 [9],Active
O=C1OCC2=C1C(c1cc(F)cc(F)c1)c1cc3c(cc1N2)OCO3 (stereo not given),Activity,Phaedon cochleariae [1],Active
COc1cc(C2C3=C(COC3=O)Nc3cc4c(cc32)OCO4)cc2c1OCO2 (stereo not given),Activity,Spodoptera frugiperda [3],Active
O=C1OCC2=C1C(c1cc(C(F)(F)F)cc(Cl)c1F)c1cc3c(cc1N2)OCO3 (stereo not given),Activity,Phaedon cochleariae [11],Active
same,Activity,Spodoptera frugiperda [5],Active
COc1cc(C2C3=C(COC3=O)Cc3cc4c(cc32)OCO4)cc(OC)c1OC (stereo not given),Activity,Phaedon cochleariae [1],Active
same,Activity,Spodoptera frugiperda [2],inactive
COc1cc(OC)cc(C2C3=C(COC3=O)Nc3cc(OC)c(C)cc32)c1 (stereo not given),Activity,Phaedon cochleariae [11],Active
same,Activity,Spodoptera frugiperda [3],Active
COc1cc(C2C3=C(COC3=O)Nc3cc4c(cc32)OCO4)cc(OC)c1OC (stereo not given),Activity,Phaedon cochleariae [11],Active
same,Activity,Spodoptera frugiperda [2],inactive
COc1cc(OC)cc(C2C3=C(COC3=O)Nc3ccc(OC)cc32)c1 (stereo not given),Activity,Phaedon cochleariae [11],Active
same,Activity,Spodoptera frugiperda [5],Active
COc1cc(OC)cc(C2C3=C(COC3=O)Nc3cc(OC)ccc32)c1 (stereo not given),Activity,Phaedon cochleariae [11],Active
same,Activity,Spodoptera frugiperda [8],Active
